The values that follow come from ChEMBL document CHEMBL5329172, “Chloroacetamide fragment library screening identifies new scaffolds for covalent inhibition of the TEAD·YAP1 interaction” (RSC Med Chem, 2023).

Test [1] concerns the target T1, YAP1-TEAD4 (Homo sapiens) (UniProt P46937+Q15561). The test can be described thus: Covalent inhibition of GST-tagged TEAD4 (217 to 434 residues) (unknown origin) expressed in Escherichia coli BL21 (DE3) cells/FAM-labelled YAP1 (60 to 99 residues)(unknown origin) protein-protein interaction assessed as second protein-compound adduct formation at 100 uM incubated for 24 hrs at 4 degree C followed by mass spectrometry analysis. The essentials:
(§1)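 Intact-protein MS: 2.5 μM protein (TEAD4 217–434 with GST cleaved, TEAD4C367S, TEAD1 209–426, TEAD2 217–447 or TEAD3 210–427) incubated with 100 μM compound in PBS for 24 h at 4 °C. Samples were centrifuged to remove precipitate, desalted on a C3 reverse-phase column with a water/acetonitrile 0.1% formic acid gradient, and masses were read by Q-TOF. Adduct peaks were reported as percent.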

The target of test [2] is T1, YAP1-TEAD4 (Homo sapiens). The experiment in a line: Inhibition of GST-tagged TEAD4 (217 to 434 residues) (unknown origin) expressed in Escherichia coli BL21 (DE3) cells/FAM-labelled YAP1 (60 to 99 residues)(unknown origin) protein-protein interaction assessed as maximum inhibition at 50 uM preincubated for 24 hrs at 4 degree C with TEAD4 followed by fluorescent labelled YAP1 addition by fluorescence polarization assay. The essentials: (§2)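 FP: 64 nM TEAD4, TEAD4C367S, TEAD2 or TEAD3, or 250 nM TEAD1, was preincubated with compound for 24 h at 4 °C in PBS with 0.01% Triton X-100. FAM-YAP1 60–99 peptide (disulfide-crosslinked) was then added at 16 nM final. Polarization was read at ex 485/em 535 nm. Percent inhibition was taken relative to no-compound and no-protein controls. The single-point primary screen used 50 μM.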
For orientation: In fluorescence polarisation assays a small probe gives low polarisation when free and higher when bound to something large.

For test [3], the target named is T2, YAP1-TEAD4 (Homo sapiens, UniProt Q15561). The test can be described thus: Inhibition of GST-tagged TEAD4 (217 to 434 residues) (unknown origin) expressed in Escherichia coli BL21 (DE3) cells/FAM-labelled YAP1 (60 to 99 residues)(unknown origin) protein-protein interaction preincubated for 24 hrs at 4 degree C with TEAD4 followed by fluorescent labelled YAP1 addition by fluorescence polarization assay. The essentials: as §2

In test [4] the target is T3, Transcriptional coactivator YAP1/Transcriptional enhancer factor TEF-1 (Homo sapiens) (UniProt P46937+P28347). The test can be described thus: Inhibition of TEAD1 (209 to 426 residues) (unknown origin) expressed in Escherichia coli BL21 (DE3) cells/FAM-labelled YAP1 (60 to 99 residues)(unknown origin) protein-protein interaction preincubated for 24 hrs at 4 degree C with compound followed by fluorescent labelled YAP1 addition by fluorescence polarization assay. The essentials:
as §2

The target of test [5] is T2, YAP1-TEAD4. The test can be described thus: Inhibition of GST-tagged TEAD4 (217 to 434 residues) (unknown origin) expressed in Escherichia coli BL21 (DE3) cells/FAM-labelled YAP1 (60 to 99 residues)(unknown origin) protein-protein interaction preincubated for 0.5 hrs at 4 degree C with TEAD4 followed by fluorescent labelled YAP1 addition by fluorescence polarization assay. The essentials: (§3)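 Time-course FP: 64 nM TEAD4 was preincubated with varying compound concentrations for 0.5, 6, 24 or 48 h at 4 °C in PBS with 0.01% Triton X-100. 16 nM FAM-YAP1 60–99 peptide was then added and polarization read at 485/535 nm, n = 2. Inhibition was taken relative to no-compound and no-protein controls.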

The target of test [6] is T1, YAP1-TEAD4 (Homo sapiens). The test can be described thus: Covalent inhibition of GST-tagged TEAD4 (217 to 434 residues) (unknown origin) expressed in Escherichia coli BL21 (DE3) cells/FAM-labelled YAP1 (60 to 99 residues)(unknown origin) protein-protein interaction assessed as protein-compound adduct formation by measuring reaction half life at 100 uM incubated for 0.5 to 6 hrs at 4 degree C followed by mass spectrometry analysis. To be noted: time 0.5-6 hrs. The essentials: (§4)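 Kinetics by MS: 2.5 μM TEAD4 was incubated at 4 °C with 3.1–100 μM compound. Aliquots were quenched with 0.1 M formic acid at set times from 0.5 h upward and analysed by whole-protein MS. Adduct relative to unreacted protein was fit to 100×(1−e^(−kobs·t)) to give kobs. kobs versus concentration was fit hyperbolically for kinact and KI, or linearly for kinact/KI where no plateau was reached.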

Test [7] concerns the target T3, Transcriptional coactivator YAP1/Transcriptional enhancer factor TEF-1 (Homo sapiens). The test can be described thus: Covalent inhibition of TEAD1 (209 to 426 residues) (unknown origin) expressed in Escherichia coli BL21 (DE3) cells/FAM-labelled YAP1 (60 to 99 residues)(unknown origin) protein-protein interaction assessed as protein-compound adduct formation at 100 uM incubated for 24 hrs at 4 degree C followed by mass spectrometry analysis. The essentials: as §1

The target of test [8] is T1, YAP1-TEAD4 (Homo sapiens). The experiment in a line: Inhibition of GST-tagged TEAD4 (217 to 434 residues) (unknown origin) expressed in Escherichia coli BL21 (DE3) cells/FAM-labelled YAP1 (60 to 99 residues)(unknown origin) protein-protein interaction assessed maximum inhibition preincubated for 0.5 hrs at 4 degree C with TEAD4 followed by fluorescent labelled YAP1 addition by fluorescence polarization assay. The essentials: as §3

Test [9] concerns the target T1, YAP1-TEAD4 (Homo sapiens). The experiment in a line: Covalent inhibition of GST-tagged TEAD4 (217 to 434 residues) (unknown origin) expressed in Escherichia coli BL21 (DE3) cells/FAM-labelled YAP1 (60 to 99 residues)(unknown origin) protein-protein interaction assessed as protein-compound adduct formation by second order rate constant, kinact/ki ratio at 100 uM incubated for 0.5 to 6 hrs at 4 degree C followed by mass spectrometry analysis. To be noted: time 0.5-6 hrs. The essentials: as §4

Test [10] deals with TEAD3-YAP1 (Homo sapiens) (UniProt P46937+Q99594). The test can be described thus: Inhibition of TEAD3 (210 to 427 residues) (unknown origin) expressed in Escherichia coli BL21 (DE3) cells/FAM-labelled YAP1 (60 to 99 residues)(unknown origin) protein-protein interaction preincubated for 24 hrs at 4 degree C with compound followed by fluorescent labelled YAP1 addition by fluorescence polarization assay. The essentials:
as §2

The target in test [11] is T1, YAP1-TEAD4 (Homo sapiens). The test can be described thus: Covalent inhibition of GST-tagged TEAD4 (217 to 434 residues) (unknown origin) expressed in Escherichia coli BL21 (DE3) cells/FAM-labelled YAP1 (60 to 99 residues)(unknown origin) protein-protein interaction assessed as protein-compound adduct formation at 100 uM incubated for 24 hrs at 4 degree C followed by mass spectrometry analysis. The essentials: as §1

Test [12] has as its target T2, YAP1-TEAD4. The test can be described thus: Covalent inhibition of GST-tagged TEAD4 (217 to 434 residues) (unknown origin) expressed in Escherichia coli BL21 (DE3) cells/FAM-labelled YAP1 (60 to 99 residues)(unknown origin) protein-protein interaction assessed as protein-compound adduct formation by measuring inhibition constant at 100 uM incubated for 0.5 to 6 hrs at 4 degree C followed by mass spectrometry analysis. The essentials:
as §4

The target of the next test is TEAD2-YAP1 (Homo sapiens, UniProt Q15562). The experiment in a line: Inhibition of TEAD2 (217 to 447 residues) (unknown origin) expressed in Escherichia coli BL21 (DE3) cells/FAM-labelled YAP1 (60 to 99 residues)(unknown origin) protein-protein interaction preincubated for 24 hrs at 4 degree C with compound followed by fluorescent labelled YAP1 addition by fluorescence polarization assay. The essentials: as §2

The source made the active and inactive calls. No cut-off for these calls is given here.

What is called IC50 is the concentration needed to halve the response being measured.

T2 sequence (P46937 whole entry, the tested form may be a part): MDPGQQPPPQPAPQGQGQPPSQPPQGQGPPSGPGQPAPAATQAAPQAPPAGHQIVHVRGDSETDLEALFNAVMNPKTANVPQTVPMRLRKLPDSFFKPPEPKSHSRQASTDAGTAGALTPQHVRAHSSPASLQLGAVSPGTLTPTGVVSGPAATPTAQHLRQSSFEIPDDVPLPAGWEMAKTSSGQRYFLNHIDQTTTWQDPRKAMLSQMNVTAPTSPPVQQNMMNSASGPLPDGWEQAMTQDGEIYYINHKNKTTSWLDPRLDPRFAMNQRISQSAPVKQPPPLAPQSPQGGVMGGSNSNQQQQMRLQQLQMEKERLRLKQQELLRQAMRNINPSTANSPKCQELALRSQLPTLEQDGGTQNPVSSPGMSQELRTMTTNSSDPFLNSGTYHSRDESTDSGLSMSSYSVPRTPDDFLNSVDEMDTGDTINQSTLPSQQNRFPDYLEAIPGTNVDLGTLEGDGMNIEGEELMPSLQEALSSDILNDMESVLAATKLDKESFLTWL
T2 sequence (Q15561 whole entry, the tested form may be a part): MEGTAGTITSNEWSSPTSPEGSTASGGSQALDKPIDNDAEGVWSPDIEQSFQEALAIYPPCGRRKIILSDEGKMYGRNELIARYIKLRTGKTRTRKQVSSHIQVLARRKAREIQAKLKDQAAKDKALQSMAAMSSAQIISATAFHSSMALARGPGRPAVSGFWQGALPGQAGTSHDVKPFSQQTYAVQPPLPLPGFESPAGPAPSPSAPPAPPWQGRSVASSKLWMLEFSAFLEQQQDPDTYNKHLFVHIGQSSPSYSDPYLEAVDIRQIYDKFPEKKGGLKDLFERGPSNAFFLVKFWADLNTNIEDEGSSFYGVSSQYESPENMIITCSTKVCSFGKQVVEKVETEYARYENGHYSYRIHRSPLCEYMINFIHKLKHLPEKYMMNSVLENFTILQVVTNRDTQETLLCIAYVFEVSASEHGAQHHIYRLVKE
TEAD3-YAP1 (Homo sapiens), sequence (P46937 whole entry, looked up, the tested form may be a part): as the sequence (P46937 whole entry, the tested form may be a part) above
TEAD3-YAP1 (Homo sapiens), sequence (Q99594 whole entry, looked up, the tested form may be a part): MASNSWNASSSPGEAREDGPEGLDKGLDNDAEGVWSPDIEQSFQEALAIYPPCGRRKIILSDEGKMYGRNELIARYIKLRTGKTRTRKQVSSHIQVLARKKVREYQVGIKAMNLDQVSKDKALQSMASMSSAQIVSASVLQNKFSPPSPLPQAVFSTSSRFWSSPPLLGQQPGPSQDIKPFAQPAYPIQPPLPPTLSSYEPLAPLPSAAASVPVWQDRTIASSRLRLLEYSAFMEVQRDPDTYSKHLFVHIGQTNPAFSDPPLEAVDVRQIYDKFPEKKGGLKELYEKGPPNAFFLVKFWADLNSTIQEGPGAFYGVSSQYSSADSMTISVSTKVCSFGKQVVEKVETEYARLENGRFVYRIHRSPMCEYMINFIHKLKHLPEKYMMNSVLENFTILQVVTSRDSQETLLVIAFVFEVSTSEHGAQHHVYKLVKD
TEAD2-YAP1, sequence (P46937 whole entry, the tested form may be a part): as the sequence (P46937 whole entry, the tested form may be a part) above
TEAD2-YAP1, sequence (Q15562 whole entry, the tested form may be a part): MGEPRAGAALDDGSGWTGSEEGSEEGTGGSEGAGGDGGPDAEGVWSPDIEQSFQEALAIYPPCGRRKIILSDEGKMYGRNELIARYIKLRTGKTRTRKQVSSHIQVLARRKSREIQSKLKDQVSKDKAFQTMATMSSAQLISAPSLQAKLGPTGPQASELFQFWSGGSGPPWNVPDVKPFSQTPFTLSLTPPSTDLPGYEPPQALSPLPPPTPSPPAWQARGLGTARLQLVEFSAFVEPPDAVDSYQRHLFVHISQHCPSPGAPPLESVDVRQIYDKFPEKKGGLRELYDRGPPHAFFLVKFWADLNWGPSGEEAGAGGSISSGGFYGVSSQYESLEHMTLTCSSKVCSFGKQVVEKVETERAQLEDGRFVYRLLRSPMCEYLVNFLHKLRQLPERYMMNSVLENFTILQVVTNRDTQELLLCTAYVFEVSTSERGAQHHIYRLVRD
T3 sequence (P28347 whole entry, looked up, the tested form may be a part): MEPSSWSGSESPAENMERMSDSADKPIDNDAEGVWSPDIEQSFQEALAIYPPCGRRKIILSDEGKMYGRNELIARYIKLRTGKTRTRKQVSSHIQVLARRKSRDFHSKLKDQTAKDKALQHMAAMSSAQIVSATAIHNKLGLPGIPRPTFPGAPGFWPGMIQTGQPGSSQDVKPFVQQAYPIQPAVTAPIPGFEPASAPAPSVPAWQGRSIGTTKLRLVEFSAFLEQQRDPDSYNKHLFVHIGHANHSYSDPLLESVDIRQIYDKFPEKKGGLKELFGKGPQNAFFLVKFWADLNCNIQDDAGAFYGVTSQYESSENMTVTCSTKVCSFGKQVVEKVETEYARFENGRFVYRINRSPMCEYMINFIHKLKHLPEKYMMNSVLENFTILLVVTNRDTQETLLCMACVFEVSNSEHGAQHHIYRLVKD
T3 sequence (P46937 whole entry, looked up, the tested form may be a part): as the sequence (P46937 whole entry, the tested form may be a part) above

Turning to `O=C(NCCc1ccccc1)C(c1cccs1)N(C(=O)CCl)c1cccc(Cl)c1` (configuration not stated), the percent second protein-compound adduct in [1] was 18%. Also, the Imax in [2] is 31%; in [8], 37%. The IC50 on YAP1-TEAD4 [3] was found to be 1.4 µM; against YAP1-TEAD4 [5], 9.7 µM. Besides, the inhibition result in test [4] and in [10] was “inactive” in each case. The T1/2 in test [6] came to 2.2 h. Further, the inhibition entry in [7] was “Active”. The Ratio in [9] amounted to 5.1 M⁻¹ s⁻¹. In test [11], the percent protein-compound adduct formation amounted to 55%. In addition, on YAP1-TEAD4 [12], the Ki turned out to be 17.3 µM.

As for `CCS(=O)(=O)Oc1ccc(CN(Cc2ccc(F)cc2)C(=O)CCl)cc1`, the percent second protein-compound adduct in test [1] came to 11%. Also, the Imax in [2] was found to be 37%. Besides, the IC50 against YAP1-TEAD4 [3] is 4.2 µM; at TEAD2-YAP1, 22 µM. Besides, the inhibition entry in test [4] and in [10] was “inactive” throughout. Moreover, the T1/2 in [6] came out at 3.3 h. For the same compound, the inhibition result in test [7] is “Active”. Further, in [9], the Ratio is 1.3 M⁻¹ s⁻¹. In test [11], the percent protein-compound adduct formation was 46%. The Ki at YAP1-TEAD4 [12] came to 45.8 µM.

As to `Cc1ccc(C2=NN(C(=O)CCl)C(c3ccco3)C2)cc1` (configuration not stated), the percent second protein-compound adduct in [1] amounted to 15%. Also, the Imax came to 40% in test [2] and 35% in [8]. Moreover, the figures for the IC50 against YAP1-TEAD4 [3], against YAP1-TEAD4 [5] and on TEAD2-YAP1 were 2.2 µM, 18.1 µM and 2.3 µM, respectively. Further, the inhibition entry in test [4] and in test [10] was “inactive” in each case. In addition, the inhibition result in test [7] was “Active”. The Ratio in test [9] is 13.5 M⁻¹ s⁻¹. The percent protein-compound adduct formation in test [11] stood at 85%.

In the case of `COc1cccc(C2CC(Cc3cccs3)=NN2C(=O)CCl)c1OC` (configuration not stated), the percent second protein-compound adduct in [1] turned out to be 15%. Moreover, the figures for the Imax in test [2] and in test [8] were 48% and 53%, respectively. The half-inhibitory concentration (IC50) against YAP1-TEAD4 [3] stood at 3.3 µM; at YAP1-TEAD4 [5] it was 23.6 µM; on TEAD2-YAP1, 3.1 µM. The inhibition entry in test [4] and in [10] was “inactive” each time. For the same compound, in test [6], the T1/2 was determined as 0.6 h. For the same compound, in [7], the inhibition result was “Active”. Besides, the Ratio in [9] stood at 8.3 M⁻¹ s⁻¹. Moreover, the percent protein-compound adduct formation in test [11] came out at 78%. For the same compound, on YAP1-TEAD4 [12], the Ki came out at 37.7 µM.
